In article PMC5946624 (Dose-Response, 2018):
Like-named read-outs stand apart in the source and are kept apart here. Marks after values point to notes of the source that are not given here. One block for each molecule: values may come before it.

Tests used:
[1] = system: Escherichia coli DH5α; assay: Growth of E coli DH5α transformed with pBTR1; type: cell-based; settings: 4 hours, control = 100
[2] = molecular target: T1, CYP2E1 (Homo sapiens, UniProt P05181); assay: Simulation of hydroxylating activities of CYP2E1 with DROS; type: biochemical; settings: after 10 minutes; for Concentration of hydroxylated product, Control, Cyt b 5 + pNP: Cyt b5, without CYP2E1; for Concentration of hydroxylated product, CYP2E1, pNP: pNP 25 µmol/L, with CYP2E1; for Concentration of hydroxylated product, CYP2E1, Cyt b 5 + pNP: with CYP2E1 and Cyt b5; for Concentration of hydroxylated product, Control, pNP: without CYP2E1
Procedure, shortened: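 Reconstituted hydroxylation with diffusible oxygen species used initial pNP 25 µmol/L, DLPC 20 µmol/L and CYP2E1 100 nmol/L (omitted in controls). When present: NADPH 200 µmol/L, CPR 200 nmol/L, Cyt b5 200 nmol/L, H2O2 32 µmol/L, or KO2 ≤16 µmol/L. KO2 was added from a DMSO/15-crown ether substock, giving ~1% DMSO/crown ether in the reaction. Hydroxylated product (nmol/L) was measured after 10 min.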
Target sequence in this assay (P05181 whole entry): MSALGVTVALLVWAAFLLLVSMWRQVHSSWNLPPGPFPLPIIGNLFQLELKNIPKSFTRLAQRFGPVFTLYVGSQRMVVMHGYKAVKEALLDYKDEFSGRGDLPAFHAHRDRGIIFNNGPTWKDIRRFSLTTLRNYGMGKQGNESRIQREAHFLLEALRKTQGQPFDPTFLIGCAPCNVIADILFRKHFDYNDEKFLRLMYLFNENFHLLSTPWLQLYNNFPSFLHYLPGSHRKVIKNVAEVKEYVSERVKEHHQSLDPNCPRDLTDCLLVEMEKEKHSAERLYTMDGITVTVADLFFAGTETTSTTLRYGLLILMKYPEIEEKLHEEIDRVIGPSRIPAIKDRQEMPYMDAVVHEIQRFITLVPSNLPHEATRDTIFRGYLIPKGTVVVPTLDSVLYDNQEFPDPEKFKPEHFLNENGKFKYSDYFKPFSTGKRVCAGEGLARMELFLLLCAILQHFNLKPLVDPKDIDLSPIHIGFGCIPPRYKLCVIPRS
Target sequence in this assay (P16435 2-677 partner): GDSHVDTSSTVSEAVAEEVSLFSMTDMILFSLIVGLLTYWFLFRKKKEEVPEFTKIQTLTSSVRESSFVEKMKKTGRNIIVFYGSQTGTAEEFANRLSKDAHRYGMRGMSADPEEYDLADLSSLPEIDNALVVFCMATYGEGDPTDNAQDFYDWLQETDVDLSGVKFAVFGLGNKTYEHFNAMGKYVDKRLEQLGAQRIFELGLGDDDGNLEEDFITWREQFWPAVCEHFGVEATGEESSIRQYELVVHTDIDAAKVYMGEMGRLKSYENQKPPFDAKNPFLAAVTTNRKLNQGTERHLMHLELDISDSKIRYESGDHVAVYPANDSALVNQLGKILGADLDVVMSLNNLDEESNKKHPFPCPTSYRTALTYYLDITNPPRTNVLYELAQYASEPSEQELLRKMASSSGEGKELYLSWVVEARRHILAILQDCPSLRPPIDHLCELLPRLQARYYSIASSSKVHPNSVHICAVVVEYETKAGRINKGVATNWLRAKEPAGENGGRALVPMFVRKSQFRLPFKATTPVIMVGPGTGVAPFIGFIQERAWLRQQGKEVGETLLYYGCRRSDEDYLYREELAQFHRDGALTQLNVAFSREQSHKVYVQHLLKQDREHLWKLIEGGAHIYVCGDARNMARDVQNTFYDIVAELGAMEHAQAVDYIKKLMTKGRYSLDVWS
Target sequence in this assay (P00167 2-134 partner): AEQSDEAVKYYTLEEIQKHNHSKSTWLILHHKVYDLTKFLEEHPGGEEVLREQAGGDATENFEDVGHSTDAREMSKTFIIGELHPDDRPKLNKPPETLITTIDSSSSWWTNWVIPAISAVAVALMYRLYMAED

[3] = molecular target: T1, CYP2E1; assay: CYP2E1 baculosome pNP hydroxylation; type: biochemical; settings: for Effect on pNC formation: earlier time (10 minutes)
Target sequence in this assay (P05181 whole entry): as the sequence (P05181 whole entry) above

[4] = molecular target: T1, CYP2E1; assay: Extended CYP2E1-pNP inhibition profiling; type: biochemical; settings: additive up to 50 µmol/L
Target sequence in this assay (P05181 whole entry): as above
Target sequence in this assay (P16435 2-677 partner): as the sequence (P16435 2-677 partner) above
Target sequence in this assay (P00167 2-134 partner): as the sequence (P00167 2-134 partner) above

[5] = system: CYP2E1; settings: enzyme taken at 0.1 µmol/L; cited from earlier work
[6] = system: E coli DH5α; assay: Growth; type: cell-based, Escherichia coli
[7] = system: B megaterium MTCC 428; assay: Growth; type: cell-based, Bacillus megaterium
[8] = system: Escherichia coli DH5α; settings: 6 hours, control = 100

SMILES: Nc1nc[nH]n1 [Amitrol, amitrol]
Relative growth density ([1]; amitrol 10^−3 M, + IPTG): 60 (9) | Relative growth density ([1]; amitrol 10^−3 M, − IPTG): 94 (4) | Relative growth density ([1]; amitrol 10^−6 M, + IPTG): 70 (6) | Relative growth density ([1]; amitrol 10^−6 M, − IPTG): 103 (10) | Relative growth density ([1]; amitrol 10^−9 M, + IPTG): 63 (5) | Relative growth density ([1]; amitrol 10^−9 M, − IPTG): 103 (3) | Relative growth density ([1]; amitrol 10^−12 M, + IPTG): 51 (4) | Relative growth density ([1]; amitrol 10^−12 M, − IPTG): 50 (2)

Concentration of hydroxylated product, Control, Cyt b 5 + pNP [2]: ∼70^b nmol/L | Concentration of hydroxylated product, CYP2E1, pNP [2]: ∼104^b nmol/L | Concentration of hydroxylated product, CYP2E1, Cyt b 5 + pNP [2]: ∼499^b nmol/L | Concentration of hydroxylated product, Control, pNP [2]: ∼88^b nmol/L
SMILES: [O]O [O2 ^˙−]

Ki Uncompetitive ([3]; calculated from IC50 (website)): 100.9 µM | Ki ([3]; read-out: Ki Competitive, Cheng-Prusoff from IC50, KM 14 µmol/L): 14.1 µM | Ki ([3]; read-out: Ki Noncompetitive, calculated from IC50 (website)): 115 µM
SMILES: CCc1oc2ccccc2c1C(=O)c1ccc(OC)cc1 [MeOBzr, methoxybenzarone]

SMILES: Cn1c(=O)[nH]c(=O)c2[nH]cnc21 [3-Methylxanthine (MetXan), 3-Methylxanthine]
Effect on pNP reactions [4]: did not significantly perturb/inhibit

SMILES: N[C@@H](Cc1cc(I)c(O)c(I)c1)C(=O)O [DIT, diiodotyrosine]
Effect on pNC formation ([3]; 10 nmol/L additive): enhanced reactions | Effect on pNC formation ([3]; high/higher additive concentrations): inhibited pNC formation

Km ([3]; read-out: 2E1-pNP KM, substrate constant used for Cheng-Prusoff): 14 µM
SMILES: O=[N+]([O-])c1ccc(O)cc1 [pNP, para-nitrophenol]

Ki ([3]; Ki Competitive, Cheng-Prusoff from IC50, KM 14 µmol/L): 8.7 µM | Ki ([3]; Ki Noncompetitive, calculated from IC50 (website)): 71 µM | Ki Uncompetitive ([3]; calculated from IC50 (website)): 62.3 µM | Inhibition at 10 nmol/L compared to 1 µmol/L ([3]; initial sampling time): greater extent of inhibition
SMILES: CCc1oc2ccccc2c1C(=O)c1ccc(O)cc1 [Bzr, benzarone]

SMILES: OO [H2O2]
Concentration of hydroxylated product, Control, Cyt b 5 + pNP [2]: Nil | Concentration of hydroxylated product, CYP2E1, pNP [2]: <10 nmol/L | Concentration of hydroxylated product, CYP2E1, Cyt b 5 + pNP [2]: ∼74 nmol/L | Concentration of hydroxylated product, Control, pNP [2]: Nil

SMILES: c1ccc2[nH]ncc2c1 [indazole]
Kd [5]: 0.005 µM

SMILES: [N-]=[N+]=[N-] [Azide, azide]
Effect on growth ([6]; azide at mmol/L ranges, compared with B megaterium): much less harsh | Effect on growth ([6]; nmol/L concentration of azide): inhibitory | Effect on growth ([6]; µmol/L concentration of azide): no inhibition whatsoever | Effect on growth ([7]; azide 10^−6 to 10^−12 M): did not impact | Effect on growth ([7]; azide at mmol/L ranges): very effective in curbing the growth | Relative growth density ([8]; azide 10^−3 M, + IPTG): 24 (3) | Relative growth density ([8]; azide 10^−3 M, − IPTG): 12 (5) | Relative growth density ([8]; azide 10^−6 M, + IPTG): 79 (5) | Relative growth density ([8]; azide 10^−6 M, − IPTG): 97 (7) | Relative growth density ([8]; azide 10^−9 M, + IPTG): 29 (6) | Relative growth density ([8]; azide 10^−9 M, − IPTG): 41 (6) | Relative growth density ([8]; azide 10^−12 M, + IPTG): 32 (3) | Relative growth density ([8]; azide 10^−12 M, − IPTG): 107 (8)
